Reference: PMC3166240 (Cancer research, 2010)

Experiments:
α4β1 integrin [1] = target: T1, α4β1 integrin (Homo sapiens, UniProt P05556+P13612); experiment: cell adhesion competitive inhibition assay; format: cell-based
In short: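 Wells were coated with neutravidin, then loaded with biotinylated CS-1 to immobilize the ligand, and blocked with BSA. Molt-4 cells (human T-cell leukemia, α4β1-bearing) were incubated in the wells with test compound. Wells were washed, formalin-fixed and crystal violet-stained, and absorbance was read at 570 nm. Percent inhibition came from concentration-dependent curves.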

[2] = test system: Raji cells (human B-cell lymphoma) xenograft tumors; experiment: animal biodistribution study for 7 in Raji xenograft mice; format: in vivo, BALB/c nu/nu mice; settings: i.v.
In short: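 Eleven female BALB/c nu/nu mice, 5–6 weeks old, were xenografted s.c. in the abdomen with 5 × 10⁶ Raji cells. Tumors were measured after three weeks. The ¹²⁵I-labeled test compound (4–6 μCi; 5 μg, 6 nmol) in normal saline was given i.v. via the tail vein. Mice were killed at 4, 24 and 48 h. Tissues were weighed and γ-counted (%ID/g). Mice were grouped afterwards by slow or fast blood clearance.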

α4β1 integrin [3] = target: T1, α4β1 integrin; experiment: in vitro binding studies of radioiodinated 8; settings: 125I-labelled

T1 sequence (P13612 34-1032): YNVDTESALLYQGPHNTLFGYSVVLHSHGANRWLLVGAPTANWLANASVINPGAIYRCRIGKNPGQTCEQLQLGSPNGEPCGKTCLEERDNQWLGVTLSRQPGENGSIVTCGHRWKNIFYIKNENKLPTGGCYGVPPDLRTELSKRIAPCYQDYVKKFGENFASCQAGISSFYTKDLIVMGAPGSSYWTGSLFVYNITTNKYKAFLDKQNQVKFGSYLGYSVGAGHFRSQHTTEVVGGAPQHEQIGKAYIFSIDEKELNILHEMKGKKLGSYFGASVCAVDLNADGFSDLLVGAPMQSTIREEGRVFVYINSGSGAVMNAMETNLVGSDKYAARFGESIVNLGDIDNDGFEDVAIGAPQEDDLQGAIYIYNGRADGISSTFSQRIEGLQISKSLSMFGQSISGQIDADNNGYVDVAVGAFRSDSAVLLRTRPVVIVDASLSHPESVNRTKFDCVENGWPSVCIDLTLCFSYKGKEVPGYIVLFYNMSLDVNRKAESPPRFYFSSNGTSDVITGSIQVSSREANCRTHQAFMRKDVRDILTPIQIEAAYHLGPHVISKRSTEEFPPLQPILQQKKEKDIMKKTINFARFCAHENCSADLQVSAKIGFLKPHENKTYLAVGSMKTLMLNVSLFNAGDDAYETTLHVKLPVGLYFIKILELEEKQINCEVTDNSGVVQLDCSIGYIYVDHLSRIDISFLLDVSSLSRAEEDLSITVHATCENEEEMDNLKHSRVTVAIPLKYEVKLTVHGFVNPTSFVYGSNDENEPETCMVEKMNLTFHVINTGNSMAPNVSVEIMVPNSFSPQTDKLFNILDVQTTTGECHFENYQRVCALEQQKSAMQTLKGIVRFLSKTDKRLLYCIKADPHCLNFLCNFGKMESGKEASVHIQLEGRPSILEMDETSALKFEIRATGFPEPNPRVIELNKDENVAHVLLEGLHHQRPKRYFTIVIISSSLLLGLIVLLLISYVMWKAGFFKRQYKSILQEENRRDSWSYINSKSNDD
T1 sequence (P05556 21-798): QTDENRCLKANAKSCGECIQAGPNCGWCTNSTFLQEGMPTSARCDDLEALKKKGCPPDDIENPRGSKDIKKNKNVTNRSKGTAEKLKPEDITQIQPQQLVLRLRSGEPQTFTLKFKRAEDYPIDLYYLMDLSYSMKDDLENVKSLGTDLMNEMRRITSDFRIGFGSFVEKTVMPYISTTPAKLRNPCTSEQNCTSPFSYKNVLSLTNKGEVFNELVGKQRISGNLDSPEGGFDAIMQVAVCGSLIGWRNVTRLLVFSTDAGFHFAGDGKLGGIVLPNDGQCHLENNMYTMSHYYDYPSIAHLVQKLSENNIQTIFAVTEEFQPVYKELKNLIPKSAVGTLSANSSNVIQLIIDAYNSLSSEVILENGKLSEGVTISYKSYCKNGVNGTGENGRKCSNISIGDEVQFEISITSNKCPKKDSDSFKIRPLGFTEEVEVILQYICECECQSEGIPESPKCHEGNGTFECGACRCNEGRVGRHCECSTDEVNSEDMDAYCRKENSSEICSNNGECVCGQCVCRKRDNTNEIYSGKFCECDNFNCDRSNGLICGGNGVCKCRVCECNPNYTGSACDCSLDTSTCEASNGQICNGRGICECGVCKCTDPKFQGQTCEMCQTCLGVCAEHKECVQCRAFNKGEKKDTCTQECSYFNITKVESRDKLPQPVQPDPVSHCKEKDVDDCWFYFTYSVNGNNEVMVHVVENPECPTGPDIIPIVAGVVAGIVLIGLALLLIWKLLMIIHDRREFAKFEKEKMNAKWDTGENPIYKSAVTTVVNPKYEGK

Molecule: (S)-6-(1-Carbamoylcyclohexylamino)-5-[(S)-2-{4-(5-iodo-1H-benzo[d]imidazol-2-ylamino)benz-amido]-6-[(E)-3-(pyridin-3-yl)acrylamido}hexanamido]-6-oxohexanoic Acid [compound 6]
- fold less potent than the fluoro (3), chloro (4), and bromo (5) analogues (α4β1 integrin [1]; compared with 3, 4, 5): approximately 10 fold
- fold more potent than the unsubstituted (15a) and methyl analogues (15b) (α4β1 integrin [1]; compared with 15a, 15b): 100 fold

Molecule: NC(=O)C1(NC(=O)[C@H](CCC(=O)O)NC(=O)[C@H](CCCCNC(=O)/C=C/c2cccnc2)NC(=O)c2ccc(Nc3nc4cc([125I])ccc4[nH]3)cc2)CCCCC1 [compound 7, [^125I]-(S)-6-(1-Carbamoylcyclohexylamino)-5-[(S)-2-{4-(5-iodo-1H-benzo[d]imidazol-2-ylamino)-benzamido]-6-[(E)-3-(pyridin-3-yl)acrylamido}hexanamido]-6-oxo-hexanoic Acid]
- reduced in vitro affinity for α4β1 integrin compared to the bromo analogue 5 (α4β1 integrin [1]; compared with 5): nearly ten-fold
- major dose accumulated in liver, spleen and marrow ([2]; fast blood clearance mice (3 at 24 h, 2 at 48 h)): 25 % ID/g
- tumor uptake ([2]; fast blood clearance mice): less than 1.5 % ID/g
- still circulating in the blood ([2]; slow blood clearance mice (2 at 24 h, 1 at 48 h)): approximately 15%
- liver, spleen and marrow uptakes ([2]; slow blood clearance mice, 48 h): less than 8 % ID/g
- tumor uptake ([2]; slow blood clearance mice): greater than 6 % ID/g

Molecule: NC(=O)[C@H](Cc1ccc(O)c([125I])c1)C(=O)NC(=O)C1(NC(=O)[C@H](CCC(=O)O)NC(=O)[C@H](CCCCNC(=O)/C=C/c2cccnc2)NC(=O)c2ccc(Nc3nc4cc(Br)ccc4[nH]3)cc2)CCCCC1 [compound 8, [^125I]-(S)-6-[1-{(S)-3-Amino-2-(4-hydroxy-3-iodobenzyl)-3-oxopropanoyl-carbamoyl}cyclohexylamino]-5-[(S)-2-{4-(5-bromo-1H-benzo[d]imidazol-2-ylamino)benzamido]-6-[(E)-3-(pyridin-3-yl)-acrylamido}hexanamido]-6-oxohexanoic Acid]
- in vitro binding (α4β1 integrin [3]): < 4%

Molecule: NC(=O)C1(NC(=O)[C@H](CCCC(=O)O)NC(=O)[C@H](CCCCNC(=O)/C=C/c2cccnc2)NC(=O)c2ccc(Nc3nc4cc(Br)ccc4[nH]3)cc2)CCCCC1 [compound 5, (S)-5-[(S)-2-{4-(5-Bromo-1H-benzo[d]imidazol-2-ylamino}benzamido]-6-[(E)-3-(pyridin-3-yl)-acrylamido}hexanamido]-6-(1-carbamoylcyclohexylamino)-6-oxo-hexanoic Acid]
- fold less potent than previous leads (α4β1 integrin [1]; compared with previous leads): 2 fold
